{"source": "ChEMBL document CHEMBL4680186", "about": "“New azole antifungals with a fused triazinone scaffold” (Eur J Med Chem, 2020)", "key": {"[1]": {"assay": "Toxicity in CRL:WI rat assessed as weight gain at 300 mg/kg, po up to 14 days", "assay_type": "organism-based", "details": "in vivo, 336 h, time <=14 day", "procedure,_shortened": "(§1)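 Acute oral toxicity in rats: single gavage dose of 300 mg/kg bw (two groups). Behaviour, body weight change, toxicity signs and mortality were recorded at 30 min, 1, 2, 4 and 6 h after dosing, then daily for 14 days.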"}, "[2]": {"system": "Rhizopus arrhizus", "assay": "Antifungal activity against Rhizopus oryzae RHPOR1 assessed as reduction in microbial growth after 24 hrs by broth microdilution method", "assay_type": "functional", "procedure,_shortened": "(§2)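 CLSI M38 broth microdilution in RPMI 1640 buffered to pH 7.0 with MOPS. Drugs were diluted in DMSO then medium; final range 0.032-16 mg/L. Conidia or sporangiospores came from 7-day potato dextrose agar cultures; diluted (2×) inocula were 0.9×10^4–4.7×10^4 CFU/mL. Incubation at 35 °C, read at 48 h except Zygomycetes at 24 h. MIC read visually as lowest concentration preventing 100% growth; duplicate.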"}, "[3]": {"system": "Candida albicans", "assay": "Antifungal activity against Candida albicans CAAL93 infected in Swiss mouse assessed as survival at 10 mg/kg, po after 14 days relative to control", "assay_type": "functional", "details": "336 h, time 14 day", "procedure,_shortened": "(§3)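 Swiss mice (~25 g) immunosuppressed with prednisolone 30 mg/kg s.c. one day before challenge; day 0 i.v. infection with C. albicans blastoconidia (5.10⁶ yeast/mL, 100 µL). Oral dosing 1 h post-infection, once daily for 5 days, 10 mg/kg (CAAL93) or 15 mg/kg (DSY292), vehicle 40% DMSO/25% Tween80/35% olive oil. Mice given 50% grapefruit juice ad libitum. Survival followed 14 days (log-rank Mantel-Cox).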"}, "[4]": {"system": "Candida albicans", "assay": "Inhibition of ergosterol biosynthesis in Candida albicans CAAL93 at 10 ng/ml after 18 hrs by GC-MS analysis relative to control", "assay_type": "functional"}, "[5]": {"system": "Scedosporium apiospermum", "assay": "Antifungal activity against Scedosporium apiospermum SCAP1 assessed as reduction in microbial growth […] by broth microdilution method", "assay_type": "functional"}, "[6]": {"system": "Mucor circinelloides", "assay": "Antifungal activity against Mucor circinelloides MURI1 assessed as reduction in microbial growth after 24 hrs by broth microdilution method", "assay_type": "functional", "procedure,_shortened": "as §2"}, "[7]": {"system": "Fusarium sp.", "assay": "Antifungal activity against Fusarium sp. assessed as reduction in microbial growth […] by broth microdilution method", "assay_type": "functional"}, "[8]": {"system": "Candida albicans", "assay": "Inhibition of sterol biosynthesis in Candida albicans CAAL93 assessed as ergostadienol level at 1 ng/ml after 18 hrs by GC-MS analysis (reference value: 1.6%)", "assay_type": "functional", "parameters": "scale not given: the % may be the effect or the level left"}, "[9]": {"system": "Candida albicans", "assay": "Inhibition of sterol biosynthesis in Candida albicans CAAL93 assessed as eburicol level at 10 ng/ml after 18 hrs by GC-MS analysis relative to control", "assay_type": "functional", "parameters": "scale not given: the % may be the effect or the level left", "procedure,_shortened": "(§4)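 C. albicans CAAL93 blastospores were grown 18 h at 35 °C with stirring in 50 mL Sabouraud broth, with drug added before incubation. Cells were pelleted and saponified in ethanolic KOH at 80 °C for 60 min, and sterols extracted with hexane. Analysis by GC-MS (EI 70 eV, splitless injection at 250 °C, helium carrier); sterols identified by fragmentation pattern.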"}, "[10]": {"system": "Candida albicans", "assay": "Inhibition of sterol biosynthesis in Candida albicans CAAL93 assessed as eburicol level at 1 ng/ml after 18 hrs by GC-MS analysis relative to control", "assay_type": "functional", "parameters": "scale not given: the % may be the effect or the level left"}, "[11]": {"system": "Candida albicans", "assay": "Inhibition of sterol biosynthesis in Candida albicans CAAL93 assessed as fecosterol level at 1 ng/ml after 18 hrs by GC-MS analysis relative to control", "assay_type": "functional", "parameters": "scale not given: the % may be the effect or the level left"}, "[12]": {"assay": "Toxicity in CRL:WI rat assessed as mortality at 300 mg/kg, po up to 14 days", "assay_type": "organism-based", "details": "in vivo, 336 h, time <=14 day", "procedure,_shortened": "as §1"}, "[13]": {"system": "Candida albicans", "assay": "Antifungal activity against Candida albicans DSY292 harboring Erg1l G464S/R467K/Y132 infected in Swiss mouse assessed as reduction in kidney fungal burden at 10 mg/kg, po after 14 days", "assay_type": "functional, organism-based", "details": "time 14.0 day"}, "[14]": {"system": "Candida albicans", "assay": "Inhibition of sterol biosynthesis in Candida albicans CAAL93 assessed as ergosterol level at 1 ng/ml after 18 hrs by GC-MS analysis (reference value: 89.7%)", "assay_type": "functional", "parameters": "scale not given: the % may be the effect or the level left"}, "[15]": {"system": "Candida albicans", "assay": "Inhibition of sterol biosynthesis in Candida albicans CAAL93 assessed as other sterols level at 10 ng/ml after 18 hrs by GC-MS analysis (Rvb < 1%)", "assay_type": "functional", "parameters": "scale not given: the % may be the effect or the level left", "procedure,_shortened": "as §4"}, "[16]": {"system": "Candida albicans", "assay": "Inhibition of sterol biosynthesis in Candida albicans CAAL93 assessed as lanosterol level at 10 ng/ml after 18 hrs by GC-MS analysis (reference value: 1.6%)", "assay_type": "functional", "parameters": "scale not given: the % may be the effect or the level left", "procedure,_shortened": "as §4"}, "[17]": {"system": "Candida albicans", "assay": "Inhibition of sterol biosynthesis in Candida albicans CAAL93 assessed as lanosterol level at 1 ng/ml after 18 hrs by GC-MS analysis (reference value: 1.6%)", "assay_type": "functional", "parameters": "scale not given: the % may be the effect or the level left"}, "[18]": {"system": "Pichia kudriavzevii (Candida krusei)", "assay": "Antifungal activity against fluconazole-resistant Candida krusei CAKR8 assessed as reduction in microbial growth after 24 hrs by resazurin staining based spectrofluorometric method", "details": "CAKR8, 24 h"}, "[19]": {"system": "Candida albicans", "assay": "Inhibition of sterol biosynthesis in Candida albicans CAAL93 assessed as ergostadienol level at 10 ng/ml after 18 hrs by GC-MS analysis (reference value: 1.6%)", "assay_type": "functional", "parameters": "scale not given: the % may be the effect or the level left", "procedure,_shortened": "as §4"}, "[20]": {"system": "Rhizopus arrhizus", "assay": "Antifungal activity against Rhizopus oryzae RHPOR2 assessed as reduction in microbial growth after 24 hrs by broth microdilution method", "assay_type": "functional", "procedure,_shortened": "as §2"}, "[21]": {"system": "Candida albicans", "assay": "Inhibition of sterol biosynthesis in Candida albicans CAAL93 assessed as zymosterol level at 1 ng/ml after 18 hrs by GC-MS analysis (reference value: 1.6%)", "assay_type": "functional", "parameters": "scale not given: the % may be the effect or the level left"}, "[22]": {"system": "Candida albicans", "assay": "Inhibition of sterol biosynthesis in Candida albicans CAAL93 assessed as 14alpha-methylfecosterol level at 10 ng/ml after 18 hrs by GC-MS analysis relative to control", "assay_type": "functional", "parameters": "scale not given: the % may be the effect or the level left", "procedure,_shortened": "as §4"}, "[23]": {"system": "Candida albicans", "assay": "Inhibition of sterol biosynthesis in Candida albicans CAAL93 assessed as other sterols level at 1 ng/ml after 18 hrs by GC-MS analysis (Rvb < 1%)", "assay_type": "functional", "parameters": "scale not given: the % may be the effect or the level left"}, "[24]": {"assay": "Toxicity in CRL:WI rat assessed as behavioral changes at 300 mg/kg, po up to 14 days", "assay_type": "organism-based", "details": "in vivo, 336 h, time <=14 day", "procedure,_shortened": "as §1"}, "[25]": {"system": "Candida albicans", "assay": "Inhibition of sterol biosynthesis in Candida albicans CAAL93 assessed as ergosterol level at 10 ng/ml after 18 hrs by GC-MS analysis (reference value: 89.7%)", "assay_type": "functional", "parameters": "scale not given: the % may be the effect or the level left", "procedure,_shortened": "as §4"}, "[26]": {"assay": "Toxicity in CRL:WI rat assessed as hunched back at 300 mg/kg, po up to 14 days", "assay_type": "organism-based", "details": "in vivo, 336 h, time <=14 day", "procedure,_shortened": "as §1"}, "[27]": {"system": "Candida albicans", "assay": "Antifungal activity against Candida albicans CAAL93 infected in Swiss mouse assessed as reduction in kidney fungal burden at 10 mg/kg, po after 14 days", "assay_type": "functional, organism-based", "details": "time 14.0 day"}, "[28]": {"system": "Candida albicans", "assay": "Antifungal activity against Candida albicans DSY292 harboring Erg1l G464S/R467K/Y132 mutant infected in Swiss mouse assessed as survival at 15 mg/kg, po after 10 days", "assay_type": "functional, organism-based", "details": "time 10.0 day", "procedure,_shortened": "as §3"}, "[29]": {"system": "Pichia kudriavzevii (Candida krusei)", "assay": "Antifungal activity against fluconazole-resistant Candida krusei CAKR7 assessed as reduction in microbial growth after 24 hrs by resazurin staining based spectrofluorometric method", "details": "CAKR7, 24 h"}, "[30]": {"system": "Candida albicans", "assay": "Inhibition of ergosterol biosynthesis in Candida albicans CAAL93 at 1 ng/ml after 18 hrs by GC-MS analysis relative to control", "assay_type": "functional"}, "[31]": {"system": "Candida albicans", "assay": "Inhibition of sterol biosynthesis in Candida albicans CAAL93 assessed as episterol level at 1 ng/ml after 18 hrs by GC-MS analysis (reference value: 2%)", "assay_type": "functional", "parameters": "scale not given: the % may be the effect or the level left"}, "[32]": {"system": "Candida albicans", "assay": "Inhibition of ergosterol biosynthesis in Candida albicans CAAL93 after 18 hrs by GC-MS analysis", "assay_type": "functional", "details": "dose 1-10 ng/ml"}}, "note": "Calls of active or inactive are those of the source. The calls are words filed in the database; no cut-off is given here."}
{"smiles": "COc1ccc(-c2cc3cnn([C@H](C)[C@](O)(Cn4cncn4)c4ccc(F)cc4F)c(=O)n3c2)cc1", "values": [{"measurement": "Activity", "setting": "[1]", "result": "Non-Toxic"}, {"measurement": "MIC", "setting": "[2]", "result": 0.0625, "unit": "µg/mL"}, {"measurement": "survival at 10 mg/kg", "setting": "[3]", "result": 100, "unit": "%"}, {"measurement": "inhibition", "setting": "[4]", "result": 53, "unit": "%"}, {"measurement": "MIC", "setting": "[5]", "result": 3, "unit": "µg/mL"}, {"measurement": "MIC", "setting": "[6]", "result": 0.19, "unit": "µg/mL"}, {"measurement": "MIC", "setting": "[7]", "result": "> 16", "unit": "µg/mL"}, {"measurement": "Activity", "setting": "[8]", "result": 3.7, "unit": "%"}, {"measurement": "Activity", "setting": "[9]", "result": 23.1, "unit": "%"}, {"measurement": "Activity", "setting": "[10]", "result": 1.8, "unit": "%"}, {"measurement": "Activity", "setting": "[11]", "result": 3.2, "unit": "%"}, {"measurement": "Activity", "setting": "[12]", "result": "Non-Toxic"}, {"measurement": "Activity", "setting": "[13]", "result": "Active"}, {"measurement": "Activity", "setting": "[14]", "result": 61, "unit": "%"}, {"measurement": "Activity", "setting": "[15]", "result": 5, "unit": "%"}, {"measurement": "Activity", "setting": "[16]", "result": 25.2, "unit": "%"}, {"measurement": "Activity", "setting": "[17]", "result": 7.7, "unit": "%"}, {"measurement": "MIC", "setting": "[18]", "result": 0.081, "unit": "µg/mL"}, {"measurement": "Activity", "setting": "[19]", "result": 1.1, "unit": "%"}, {"measurement": "MIC", "setting": "[20]", "result": 0.094, "unit": "µg/mL"}, {"measurement": "Activity", "setting": "[21]", "result": 3.3, "unit": "%"}, {"measurement": "Activity", "setting": "[22]", "result": 3.6, "unit": "%"}, {"measurement": "Activity", "setting": "[23]", "result": 8.3, "unit": "%"}, {"measurement": "Activity", "setting": "[24]", "result": "Toxic"}, {"measurement": "Activity", "setting": "[25]", "result": 42, "unit": "%"}, {"measurement": "Activity", "setting": "[26]", "result": "Toxic"}, {"measurement": "Activity", "setting": "[27]", "result": "Active"}, {"measurement": "Survival", "setting": "[28]", "result": "Active"}, {"measurement": "MIC", "setting": "[29]", "result": 0.062, "unit": "µg/mL"}, {"measurement": "inhibition", "setting": "[30]", "result": 32, "unit": "%"}, {"measurement": "Activity", "setting": "[31]", "result": 11, "unit": "%"}, {"measurement": "inhibition", "setting": "[32]", "result": "Dose-dependent effect"}]}
